Assay results from different studies.
Lines come from different studies, so protocols differ.
Target: Insulin-like growth factor 1 receptor (IGF1R, Homo sapiens, UniProt P08069)

For CC#CC(=O)N1CCC[C@H]1c1nc(-c2ccc(C(=O)Nc3ccccn3)cc2)c2c(N)nccn12, the inhibition was 3% (enzyme activity; inhibitor; 1 µM).
For COc1ccc2oc(-c3ccc4nc(N)oc4c3)c/c(=N\c3ccccc3NC(=O)CCN)c2c1, the remaining binding was 93% (binding; 1 µM).
For N#Cc1ccc(NC(=O)Nc2ccccc2)cc1, the remaining binding was 100% (cell-free assay; competition with immobilised ligand; 25 µM).
C1=C/COCc2cc(ccc2OCCN2CCCC2)Nc2nccc(n2)-c2cccc(c2)COC/1 has a remaining binding of 83% (binding; 0.1 µM).
With C=CC(=O)N1CCC([C@@H]2CCNc3c(C(N)=O)c(-c4ccc(Oc5ccccc5)cc4)nn32)CC1 the inhibition was 14% (cell-free assay; 1 µM).
C[C@H]1CC[C@H](n2c3cnccc3c3cnc(Nc4ccc5c(n4)CCN(C(=O)CO)C5)nc32)CC1 gave a remaining binding of 100% (binding; 1 µM).
For CCCCC(=O)Nc1ccc(-c2ccc3ncn(CCC)c(=O)c3c2)cn1, the remaining binding was 98% (binding; competition with immobilised ligand; 0.5 µM).
CN1CCN(C(=O)c2ccc(NC(=O)Nc3ccc(N(C)c4ccnc(Nc5ccc(CS(C)(=O)=O)cc5)n4)cc3)cc2)CC1 gave a remaining binding of 100% (binding; 1 µM).
C#Cc1cnc(Nc2ccnc(CO)c2)nc1Nc1ccccc1S(C)(=O)=NC#N (stereo not drawn) has a remaining signal of 36% (cell-free assay; 1 µM).
